Assay outcomes (PubChem BioAssay)
ARNT-TACC3 inh: disrupts binding between human ARNT and TACC3 | AlphaScreen His-ARNT PAS-B/GST-TACC3 binding, luminescence; TACC3 fragment carries E629A point mutation | inhibition, % at 9.99 µM | 0.66% of 390,000 active | AID 623870;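 active = mean inhibition of replicates at least 50% and at least half of replicates each reaching 50%; inconclusive = half or more replicates reach 50% but mean below 50%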;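 also: 0% = complete ARNT plus TACC3 wells and 100% = ARNT alone without TACC3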
SR-BI DiI-HDL act: enhances SR-BI lipid uptake from DiI-HDL | CHO ldlA[mSR-BI] cells, DiI-HDL uptake fluorescence, 3 h; 100 = double the neutral-control signal | activation, % at 12.5 µM | 0.096% of 320,000 active;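 active = mean replicate activation of at least 60% and every replicate at or above 60%; inconclusive = mean or all-replicate condition met, but not both; inactive = mean below 60% and not all replicates reaching 60%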;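 also: 0% = median plate neutral-control signal and 100% = twice that signal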
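system = CHO ldlA[mSR-BI] cells, LDL receptor-null, SR-BI overexpressing | medium = Ham's F12 with 0.5% BSA, HEPES 25 mM, pH 7.4 | probe or stimulus = DiI-HDL 10 µg/mL | compound dosing = single-point compound dose | incubation = compound exposure 3 h, 37 °C | technique = DiI fluorescence, bottom read | read-out = cell-associated DiI fluorescence as measure of HDL uptake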
CAL PDZ FP-1: blocks peptide binding to human CAL PDZ domain; Q9HD26; purified CAL PDZ, TMR-peptide fluorescence polarization, 1 h; inhibition, % at 20 µM; 0.02% of 330,000 active; AID 504414;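 active = highest replicate inhibition of at least 40%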;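 also: plate controls were DMSO neutral control wells for no effect and unlabeled competitor peptide control wells for full effect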
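Assay system – tagged CAL PDZ protein CerCALP, purified · Timing – 1 h at RT · Compound – single point, 20 µM · Measured by – fluorescence polarization from S- and P-plane intensities, G-factor corrected · Evaluation – inhibition from polarization loss · Probe or stimulus – TMR reporter peptide T*-PRC34 · Buffer or medium – pH 7.4 phosphate-saline buffer, reducing agent, detergent, IgG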
SR-BI HDL uptake: mouse SR-BI HDL lipid transfer inhibition; ldlA[mSR-BI] CHO cells, DiI-HDL uptake fluorescence, 3 h; inhibition, % at 12.5 µM; 0.96% of 320,000 active;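 active = mean replicate inhibition of at least 70% and a set share of replicates each scoring 70 or more; inconclusive = meets just one of the two criteria; inactive = fails both criteria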;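 also: 0% = median of neutral control wells and 100% = median of positive control wells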
Target sequence (Q61009 whole entry, looked up): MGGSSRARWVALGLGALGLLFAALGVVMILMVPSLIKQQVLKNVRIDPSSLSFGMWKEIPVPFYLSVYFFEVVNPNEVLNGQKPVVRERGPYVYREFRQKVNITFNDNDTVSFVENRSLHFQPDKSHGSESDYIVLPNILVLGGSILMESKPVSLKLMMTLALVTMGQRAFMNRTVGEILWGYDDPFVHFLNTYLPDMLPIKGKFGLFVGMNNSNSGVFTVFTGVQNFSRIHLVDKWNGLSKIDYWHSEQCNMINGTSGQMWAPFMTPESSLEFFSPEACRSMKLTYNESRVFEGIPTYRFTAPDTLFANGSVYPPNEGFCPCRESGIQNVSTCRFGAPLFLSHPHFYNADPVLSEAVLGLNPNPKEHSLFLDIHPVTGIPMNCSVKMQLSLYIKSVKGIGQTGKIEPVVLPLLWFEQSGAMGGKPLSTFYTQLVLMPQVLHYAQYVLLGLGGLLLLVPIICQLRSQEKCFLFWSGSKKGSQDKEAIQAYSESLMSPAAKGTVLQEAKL
CAL PDZ FP-2: CAL PDZ (human) peptide binding inhibition | Q9HD26 | purified CAL PDZ, TMR-peptide fluorescence polarization, 1 h | AID 602252 | inhibition, % at 24.9 µM | 0.92% of 300,000 active;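 active = mean inhibition of at least 30% with at least half of replicates also reaching 30%; inconclusive = no clear call, values can overlap the other calls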;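 also: 0% = DMSO neutral control and 100% = excess unlabeled competitor peptide PRC23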
miR122 inh: inhibitors of miR-122 in Huh7 cells; activation (reporter increase), % at 12.5 µM; AID 602342; Huh7 miR-122 Renilla luciferase sensor, 48 h; neutral wells = 0, positive control = 100; 0.3% of 340,000 active;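 active = mean replicate activation score at least 90 and every replicate individually at or above 90; inconclusive = only one of the two criteria met; inactive = neither criterion met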;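 also: higher luciferase means less miR-122 activity so hits act as miR-122 inhibitors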
Starred values were filed as active, the others as inactive; ? = inconclusive; . = no result given; ! = not confirmed by another sample; [ ] = dose if it differs, or a comment. A selection: hits, their analogues and other compounds. The true share with any hit is near 2.1%.

SMILES | ARNT-TACC3 inh | SR-BI DiI-HDL act | CAL PDZ FP-1 | SR-BI HDL uptake | CAL PDZ FP-2 | miR122 inh
CCOc1ccc(N2C(=O)Nc3ccccc3C2(O)C(=O)NCc2ccc(C)cc2)cc1 (stereo not drawn) | -1.3 | -9.4 | -0.5 | 9.4 | 4.3 | .
CCNC(=O)C[C@@H]1CC[C@H]2[C@H](COc3ccc(NC(=O)Nc4ccccc4OC)cc3C(=O)N2C)O1 | -6.7 | . | . | . | . | 3.6[16.7 µM]
O=C(C[N+]1(CC#Cc2ccccc2)CCOCC1)c1ccccc1 | 0.1 | -0.4 | -0.6 | 0.4 | 48.5* | .
CCc1c(C#N)c(SCCC(=O)Nc2ccc(C)cc2)nc2c1C(=O)CC(C)(C)C2 | -7.1 | -73.2 | -1.0 | 73.2* | -4.6 | -5.6
C/C(=N\NC(=O)c1nn(C)c(C)c1Br)c1ccc(NC(=O)C2CCCC2)cc1 | -6.6 | -80.4 | -3.8 | 80.4* | -13.2 | -0.7
NC(=O)Cn1cc(/C=N\NS(=O)(=O)c2ccc(F)cc2)c2ccccc21 | 3.2 | 17.2 | 0.2 | -17.2 | 35.0* | 135.3*
FC(F)(F)c1ccccc1NC(=S)N1CCCC1 | -4.3 | 9.1 | -0.7 | -9.1 | 50.2* | -17.4
N=c1c2c(ncn1CCCO)Oc1cc(O)ccc1C2c1ccccc1 (stereo not drawn) | -2.9 | 16.8 | -2.1 | -16.8 | 39.0* | -8.4
C[C@@H]1CN([C@H](C)CO)C(=O)Cc2cc(NC(=O)Cc3ccccc3)ccc2O[C@H]1CN(C)S(=O)(=O)c1ccc(F)cc1 | -1.7 | . | . | . | . | -5.6[16.7 µM]
CO[C@H]1CN(C)C(=O)c2cc(NC(=O)C3CC3)ccc2OC[C@H](C)N(Cc2ccccc2)C[C@@H]1C | -3.5 | . | . | . | . | 2.3[16.7 µM]
CCOc1ccc(C(=O)COC(=O)c2cc([N+](=O)[O-])ccc2N2CCOCC2)cc1 | 7.3 | -79.3 | -2.0 | 79.3* | -3.0 | 15.7
COc1ccc(C(=O)Nc2oc(-c3ccccc3)c(-c3ccccc3)c2C#N)cc1 | . | -82.6 | -1.3 | 82.6* | -1.5 | -1.6
Nc1cccc(/C=C/c2ccncc2)c1 | . | 10.6 | -1.8 | -10.6 | 73.8* | .
Oc1ccccc1/C=N/NC(=S)NC1CC2CC1C1C=CCC21 (stereo not drawn) | 14.8 | -85.0 | -1.1 | 85.0* | -3.5 | 14.3
COc1ccc2c(c1)Cc1sc(NC(=O)c3ccccc3)nc1-2 | 4.1 | -34.6 | -0.7 | 34.6 | -1.8 | 3.1
COc1ccccc1NS(=O)(=O)c1cc(NC(=O)CC(C)(C)C)ccc1N1CCOCC1 | -1.2 | 10.3 | -0.9 | -10.3 | 0.2 | 34.2
O=C(N/N=C/c1c(O)n(-c2ccc(Cl)cn2)c(=O)c2ccccc12)C1CC1 | 68.0* | -15.3 | -0.6 | 15.3 | -1.9 | .
Cc1nn(-c2ccccc2)c(C)c1NC(=O)COC(=O)c1ccc(NC(=O)CC#N)cc1 | -2.2 | -60.2 | -1.8 | 60.2 | -1.6 | -4.0
COc1ccc(-c2csc(C3=C(O)CN(Cc4ccc(Cl)cc4)C3=N)n2)cc1OC | 0.7 | -87.1 | 0.2 | 87.1* | -0.8 | .
O=C(C[C@H]1CC[C@H](NC(=O)Nc2cccc(F)c2)[C@H](CO)O1)NCC1CC1 | -6.7 | . | . | . | . | -16.3[16.7 µM]
COc1ccc(NC(=O)N(C)C[C@H]2OCCCC[C@@H](C)Oc3ccc(NS(=O)(=O)c4ccc(Cl)cc4)cc3C(=O)N([C@H](C)CO)C[C@@H]2C)cc1 | -5.2 | . | . | . | . | 6.1[16.7 µM]
C[C@H]1CN([C@@H](C)CO)C(=O)c2cccc(NC(=O)C3CCOCC3)c2O[C@@H]1CN(C)Cc1ccc(C(F)(F)F)cc1 | -1.2 | . | . | . | . | 105.3*[16.7 µM]
Cc1c(CCC(=O)O)c(=O)oc2cc3occ(-c4ccc(F)cc4)c3cc12 | 37.7 | 18.0 | -6.6 | -18.0 | -8.9 | -8.3
CCn1c(=O)c2cc(C(=O)N3CCN(C)CC3)sc2c2ccccc21 | -6.8 | -23.9 | -1.7 | 23.9 | -0.4 | .
COCC(=O)Nc1ccc2c(c1)OC[C@H](C)N(CC1CCCCC1)C[C@@H](C)[C@@H](OC)CN(C)C2=O | 7.0 | . | . | . | . | .
SMILES | ARNT-TACC3 inh | SR-BI DiI-HDL act | CAL PDZ FP-1 | SR-BI HDL uptake | CAL PDZ FP-2 | miR122 inh
Cc1ccc(S(=O)(=O)NC(=NCc2ccccc2)c2ccc(F)cc2)cc1 | 0.0 | 9.5 | -0.7 | -9.5 | -2.6 | 116.5*
COc1cccc(NC2=C(NCCO)C(=O)c3ccccc3C2=O)c1 | 47.4* | 13.5 | -0.7 | -13.5 | -3.1 | -1.0
COc1ccc(CCNC(=O)COC(=O)Cn2cnc3ccccc3c2=O)cc1 | 0.4 | 22.9 | -0.1 | -22.9 | -1.7 | 186.4*
COc1ccc(S(=O)(=O)N(C)C[C@H]2Oc3ccc(N(C)C)cc3C(=O)N([C@H](C)CO)C[C@@H]2C)cc1 | 27.5 | . | . | . | . | 112.2*[16.7 µM]
CN(C)CC(=O)N[C@@H]1CC[C@@H](CCNS(=O)(=O)c2ccccc2)O[C@H]1CO | -8.9 | . | . | . | . | .
O=C(Nc1ccc(S(=O)(=O)NC2CCCCC2)cc1)c1ccc(Br)o1 | -0.8 | -13.6 | -0.1 | 13.6 | -0.1 | 128.3*
C[C@@H]1CN([C@@H](C)CO)C(=O)c2cc(NC(=O)Nc3ccccc3)ccc2O[C@@H](C)CCCCO[C@@H]1CN(C)C(=O)Cc1ccccc1 | -19.2 | . | . | . | . | -3.6[16.7 µM]
COc1ccccc1NC(=O)CN1CCC(c2nc3ccc(C)cc3[nH]2)CC1 | 0.6 | 9.5 | -0.9 | -9.5 | 93.1* | 6.7
COc1cccc(C(O)c2ncc(-c3cccc(F)c3)[nH]2)c1 (stereo not drawn) | . | . | . | . | . | 113.5*
C[C@@H]1CN([C@@H](C)CO)C(=O)c2cc(C#CCN(C)C)cnc2O[C@@H]1CN(C)C(=O)Nc1ccccc1F | -2.7 | . | . | . | . | -6.7[16.7 µM]
C[C@@H]1CN([C@@H](C)CO)C(=O)c2cc(NC(=O)Cc3cn(C)c4ccccc34)ccc2O[C@H]1CN(C)S(=O)(=O)c1ccc(F)cc1 | . | . | . | . | . | 2.6[16.7 µM]
CNC[C@H]1Oc2c(NC(=O)Nc3ccc(C(F)(F)F)cc3)cccc2C(=O)N([C@@H](C)CO)C[C@H]1C | -1.7 | . | . | . | . | -0.9[16.7 µM]
Cc1ccc2c(CC(=O)NNC(=O)c3ccccc3O)coc2c1 | 0.1 | -106.1 | -2.0 | 106.1* | 0.6 | 4.4
CC1(C)C2CC=C(/C=N/NC(=O)c3ccc(O)cc3)C1C2 (stereo not drawn) | 0.7 | 3.1 | -1.8 | -3.1 | 77.9* | .
C/C(=N/Nc1ccc([N+](=O)[O-])cc1)c1c[nH]c2ccccc12 | -0.3 | -126.7 | -0.3 | 126.6* | -0.9 | 5.6
CNC[C@@H]1OCCCC[C@H](C)Oc2ccc(NC(=O)Nc3ccc(C(F)(F)F)cc3)cc2C(=O)N([C@H](C)CO)C[C@@H]1C | . | . | . | . | . | -1.2[16.7 µM]
CCc1nnc(NC(=O)C2CCCN(c3nc4ccccc4s3)C2)s1 (stereo not drawn) | -0.1 | 3.7 | -1.9 | -3.7 | . | 0.3
CCC(=O)Nc1nc(C)c(-c2csc(Nc3cccc(O)c3)n2)s1 | 20.6 | -51.4 | -0.6 | 51.4 | 0.0 | .
Cc1noc(C)c1S(=O)(=O)Nc1ccc2c(c1)C(=O)N([C@H](C)CO)C[C@@H](C)[C@@H](CN(C)C(=O)c1ccccc1)OCCCC[C@H](C)O2 | -5.4 | . | . | . | . | 1.5[16.7 µM]
CC(=O)Nc1ccc2c(c1)C(=O)N(C)[C@@H]1CC[C@H](CC(=O)NCc3ccc4c(c3)OCO4)O[C@@H]1CO2 | -10.3 | . | . | . | . | -16.7[16.7 µM]
CC1CCCC(NC(=O)c2nn(C)c3c2CS(=O)(=O)c2ccccc2-3)C1C (stereo not drawn) | -0.8 | -25.0 | -3.4 | 25.0 | -0.4 | -0.4
CCNC(=O)C[C@H]1C=C[C@@H](NC(=O)C2CC2)[C@@H](CO)O1 | -1.1 | . | . | . | . | .
